Results from different studies.
Lines come from different studies, so protocols differ. Values after ≈ are worked out from the molar mass of the structure shown.

Structure (SMILES)	organism	test	test system	conditions	measurement	value
NCCc1ccc(O)cc1	Cryptosporidium parvum	parasite growth, imaging	HCT-8	1 mM, 24 h, intracellular	activity vs control	94%
Cc1c(NN=C(C#N)C2=NC(=O)CS2)c(=O)n(-c2ccccc2)n1C	Klebsiella pneumoniae	microbial killing, broth dilution			MBC	2 µg/mL (≈ 5.64 µM)
CC(C)CCCCCCCCCCCCCCCc1cc(O)cc(O)c1	Klebsiella pneumoniae	microbial growth	ATCC29665		IC50	> 200 µM
Oc1cccc2cccnc12	Klebsiella pneumoniae	microbial growth, broth dilution	ATCC700603		IC50	49.5 µg/mL
COC(=O)c1cc(-c2cccc(NC(=S)Nc3ccc(OC)cc3)c2)on1	Klebsiella pneumoniae	microbial growth, broth dilution	BAA1705		MIC	> 64 µg/mL
CCC(CCCCCCCCCCc1cc(O)cc(O)c1)C(C)C (stereo not drawn)	Streptococcus pneumoniae	microbial growth			IC50	30.2 µM
COC(=O)c1cc(-c2cccc(NC(=O)Nc3ccccc3F)c2)on1	Klebsiella pneumoniae	microbial growth, broth dilution	BAA1705		MIC	> 64 µg/mL
CC(C)C(C)CCCCCCCCCCCc1cc(O)cc(O)c1 (stereo not drawn)	Klebsiella pneumoniae	microbial growth	ATCC29665		IC50	> 200 µM
COC(=O)c1cc(-c2cccc(NC(=S)Nc3ccc(C#N)cc3)c2)on1	Klebsiella pneumoniae	microbial growth, broth dilution	BAA1705		MIC	> 64 µg/mL
CCCCCCCCCCCCCCCc1cc(O)cc(O)c1	Streptococcus pneumoniae	microbial growth			IC50	> 200 µM
N#Cc1c[nH]c2ccccc12	Cryptosporidium parvum	parasite growth	HCT-8	24 h, intracellular	EC90	386 µM
COC(=O)c1cc(-c2cccc(NC(=O)Nc3cc(Cl)ccc3Cl)c2)on1	Klebsiella pneumoniae	microbial growth, broth dilution	BAA1705		MIC	> 64 µg/mL
